The results in this text go back to ChEMBL document CHEMBL4673298, “Exploration of Structure-Activity Relationship of Aromatic Aldehydes Bearing Pyridinylmethoxy-Methyl Esters as Novel Antisickling Agents” (J Med Chem, 2020).

SMILES strings stand for the structures. Active and inactive are the calls of the source. The rule behind the calls is not given here.

Test [1] concerns Erythrocyte. The experiment in a line: Inhibition of sickling in sickle cell RBCs from blood isolated from patient with homozygous SS under hypoxic conditions incubated for 2 hrs. The class given is functional, tissue-based. The following applies: Homo sapiens. In a few lines: (§1)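 SS blood, hematocrit 20%, preincubated under air with compound (0.5, 1, 2 mM) for 1 h at 37 °C, then 2 h hypoxia (2.5% O2/97.5% N2) at 37 °C. Aliquots are fixed in 2% glutaraldehyde without air exposure. Cell morphology is scored from bright-field images at 40×. Three biological replicates, mean ± SD.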

The nature of test [2]: Inhibition of sickling in sickle cell RBCs from blood isolated from patient with homozygous SS at 2 mM under hypoxic conditions incubated for 2 hrs. The class given is functional. The following applies: Homo sapiens, Erythrocyte. In a few lines: as §1
The species named for test [3] is Homo sapiens. The experiment in a line: Binding affinity to Hemoglobin in normal human whole blood assessed as increase in Hb affinity for oxygen at 2 mM by oxygen equilibrium curve study. The class given is tissue-based. In a few lines:
(§2)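 Normal human whole blood, hematocrit 30%, incubated with or without compound in DMSO (0.5, 1.0 or 2.0 mM; 2 mM for the time course) at 37 °C. The blood is tonometered about 7 min at 37 °C against gas with 0.804, 2.935 and 5.528% O2 (6, 20, 40 mmHg). sO2 and pO2 are read on a blood gas analyzer. ΔP50% is taken relative to no compound. Time course sampled at 1, 2, 4, 8, 12, 24 h.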

Test [4] deals with Red blood cell. The experiment in a line: Binding affinity to Hemoglobin in sickle cell RBCs from blood isolated from patient with homozygous SS assessed as increase in hemoglobin modification under hypoxic conditions incubated for 2 hrs […]. The format is tissue-based. Conditions: Homo sapiens. The method in brief:
(§3)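 SS blood, hematocrit 20%, incubated under air with compound (0.5, 1, 2 mM) at 37 °C for 1 h, then hypoxic (2.5% O2/97.5% N2) at 37 °C for 2 h. Cells are washed and hemolyzed. Lysate is run on weak cation-exchange HPLC to quantify Hb adduct (modified Hb). Three biological replicates, mean ± SD.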

Test [5] has as its system Red blood cell. The experiment in a line: Binding affinity to Hemoglobin in sickle cell RBCs from blood isolated from patient with homozygous SS assessed as increase in Hb affinity for oxygen under hypoxic conditions incubated for 2 hrs by oxygen equilibrium curve study. The class given is tissue-based. The following applies: Homo sapiens. In a few lines:
(§4)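 SS blood, hematocrit 20%, incubated under air with compound (0.5, 1, 2 mM) at 37 °C for 1 h, then hypoxic (2.5% O2/97.5% N2) at 37 °C for 2 h. Cells are washed in PBS and hemolyzed hypotonically. Lysate in 0.1 M potassium phosphate pH 7.0 is run by Hemox analysis for P50. ΔP50 is given as percent of DMSO control. Three biological replicates, mean ± SD.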

The species entered for test [6] is Homo sapiens. The experiment in a line: Binding affinity to Hemoglobin in normal human whole blood assessed as increase in Hb affinity for oxygen incubated for 1.5 hrs by oxygen equilibrium curve study. The format is tissue-based. The method in brief:
as §2

Test [7] deals with Red blood cell. The experiment in a line: Binding affinity to Hemoglobin in sickle cell RBCs from blood isolated from patient with homozygous SS assessed as increase in hemoglobin modification at 1 mM under hypoxic conditions incubated for 2 hrs […]. The format is tissue-based. Conditions: Homo sapiens. In a few lines: as §3
The test system of test [8] is Red blood cell. The experiment in a line: Binding affinity to Hemoglobin in sickle cell RBCs from blood isolated from patient with homozygous SS assessed as increase in Hb affinity shift for oxygen at 1 mM under hypoxic conditions incubated for 2 hrs by oxygen equilibrium curve study. The format is tissue-based. The following applies: Homo sapiens. In a few lines:
as §4

Test [9] can be described thus: Inhibition of sickling in sickle cell RBCs from blood isolated from patient with homozygous SS at 0.5 mM under hypoxic conditions incubated for 2 hrs. Conditions: Homo sapiens, Erythrocyte. The format is functional. The method in brief:
as §1

Test [10] in a line: Inhibition of sickling in sickle cell RBCs from blood isolated from patient with homozygous SS at 1 mM under hypoxic conditions incubated for 2 hrs. The class given is functional. The following applies: Homo sapiens, Erythrocyte. In a few lines:
as §1

Test [11] relates to Red blood cell. The experiment in a line: Binding affinity to Hemoglobin in sickle cell RBCs from blood isolated from patient with homozygous SS assessed as increase in hemoglobin modification at 0.5 mM under hypoxic conditions incubated for 2 hrs […]. The format is tissue-based. The following applies: Homo sapiens. In a few lines: as §3
In test [12] the test system is Red blood cell. Put plainly: Binding affinity to Hemoglobin in sickle cell RBCs from blood isolated from patient with homozygous SS assessed as increase in Hb affinity shift for oxygen at 2 mM under hypoxic conditions incubated for 2 hrs by oxygen equilibrium curve study. The class given is tissue-based. The following applies: Homo sapiens. The method in brief:
as §4

Test [13] relates to Red blood cell. The experiment in a line: Binding affinity to Hemoglobin in sickle cell RBCs from blood isolated from patient with homozygous SS assessed as increase in hemoglobin modification at 2 mM under hypoxic conditions incubated for 2 hrs […]. The format is tissue-based. Conditions: Homo sapiens. In a few lines:
as §3

Test [14] relates to Red blood cell. The experiment in a line: Binding affinity to Hemoglobin in sickle cell RBCs from blood isolated from patient with homozygous SS assessed as increase in Hb affinity shift for oxygen at 0.5 mM under hypoxic conditions incubated for 2 hrs by oxygen equilibrium curve study. Conditions: Homo sapiens. The format is tissue-based. In a few lines:
as §4

Broadly, the inhibition is the drop in the measured response relative to a control, in per cent. Consider `COC(=O)c1ncccc1COc1cccc(O)c1C=O`, for which, in [1], the inhibition entry was “Dose-dependent effect”. This molecule also came in with an inhibition at 2000 µM in test [2] of more than 90%. Further, the result in [3] and in [6] was inactive. Further, the Activity result in test [4] and in [5] was “Dose-dependent effect” in each case.

Regarding `COC(=O)c1cccc(COc2ccc(OC)cc2C=O)n1`, the inhibition entry in test [1] was “Dose-dependent effect”. Testing at 2000 µM in test [2] gave an inhibition of 88%. The Activity is 41.7% in [7]; 20.1% in test [8]; “Dose-dependent effect” in [4]; 20.9% in test [11]; 37.1% in [12]; 63.8% in test [13]. Further, the Activity entry was “Dose-dependent effect” in test [5] and 4.8% in test [14]. Further, the outcome in test [3] and in test [6] was inactive. Moreover, in test [9], the inhibition at 500 µM came to 17.5%. The molecule further had an inhibition at 1000 µM in test [10] of 48.2%.

For the molecule `COC(=O)c1ccnc(COc2cccc(O)c2C=O)c1`, the inhibition result in [1] is “Dose-dependent effect”. For the same molecule, the inhibition at 2000 µM in test [2] is more than 90%. For the same molecule, the Activity was more than 80% in [7]; “Tde” in [3] (TDE = time-dependent effect); “Dose-dependent effect” in [4]; less than 100% in [13]; “Dose-dependent effect” in [5]; “Dose-dependent effect” in test [6].

Regarding `COC(=O)c1cccnc1COc1ccc(OC)cc1C=O`, the inhibition entry in test [1] was “Dose-dependent effect”. This molecule also came in with an inhibition at 2000 µM in test [2] of 99%. Moreover, the Activity is 49.9% in test [7]; “Tde” in [3] (TDE = time-dependent effect); 12.8% in test [8]; “Dose-dependent effect” in test [4]; 32.1% in test [11]; 21.3% in test [12]. For the same molecule, the Activity was 67.5% in test [13], “Dose-dependent effect” in [5], “Dose-dependent effect” in [6] and 5.9% in test [14]. Also, at 500 µM the inhibition in test [9] was 41.8%. Moreover, 1000 µM produced 71.7% inhibition in test [10].

Take `CC(C)n1nccc1-c1ncccc1COc1cccc(O)c1C=O` [VOXELOTOR]: the Activity in test [7] was determined as 100%; in [8] it was 80%; in [11] it was 55%; in test [14], 41%. The molecule also came in with an inhibition at 500 µM in test [9] of 56%. Moreover, 1000 µM produced 98% inhibition in test [10].

As to `COC(=O)c1cncc(COc2cccc(O)c2C=O)c1`, in [1], the inhibition entry was “Dose-dependent effect”. In test [2], this molecule showed an inhibition at 2000 µM of more than 90%. For the same molecule, the Activity in test [7] was 60%; in [4] it was “Dose-dependent effect”; in test [13] it was less than 100%; in test [5], “Dose-dependent effect”.

Regarding `COC(=O)c1cncc(COc2ccc(OC)cc2C=O)c1`, the inhibition entry in test [1] is “Dose-dependent effect”. Besides, in test [2], the inhibition at 2000 µM was more than 90%. The Activity was 60% in [7]; “Tde” in test [3] (TDE = time-dependent effect); “Dose-dependent effect” in [4]; less than 100% in test [13]; “Dose-dependent effect” in [5]; “Dose-dependent effect” in test [6].

As for `COC(=O)c1ccc(COc2cccc(O)c2C=O)nc1`, the result in [3] and in test [6] was inactive.

Consider `COC(=O)c1ccc(COc2ccc(OC)cc2C=O)nc1`, for which the outcome in test [3] and in test [6] was inactive.
